# Shown are actives, neighbours in structure and some others; about 2.9% of the full set was active somewhere.
# H9c2 TAG inh = triacylglycerol accumulation inhibition | H9c2 cells, Nile Red lipid (TAG) fluorescence; cells loaded with 200 µM oleic acid | inhibition, % at 12.5 µM | actives 0.66% (n = 230,000);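 active = pattern-corrected inhibition of lipid staining of at least 50% with the nuclear-stain viability signal not falling by more than 50%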;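 also: 0% = DMSO wells and 100% = triacsin C control wells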
# Efflux pump inh = blocks antifungal efflux pumps in multiplex yeast assay; AID 485275; actives 0.44% (n = 330,000); S. cerevisiae Candida pump triplex, Nile Red efflux; inhibition, % at 10 µM;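 active = plate passing quality check with inhibition over a set limit, or well fluorescence over plate mean plus 4 SD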;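 also: Nile Red retained in pooled yeast measured as flow cytometry median fluorescence; 0% = buffer negative control and 100% = Enniatin B positive control; higher means more Nile Red kept so more efflux inhibition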
# MC4R ag barr = activates human MC4R beta-arrestin recruitment | activation, % at 8.9 µM | U2OS MC4R beta-arrestin complementation, luminescence; percent of melanotan II response, DMSO zero | AID 540308 | actives 0.98% (n = 360,000);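 active = activation above a per-plate cutoff, the mean activation of sample wells on that plate plus 3 SD, cut at about 8% in these data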
# Target sequence (P32245 whole entry, looked up): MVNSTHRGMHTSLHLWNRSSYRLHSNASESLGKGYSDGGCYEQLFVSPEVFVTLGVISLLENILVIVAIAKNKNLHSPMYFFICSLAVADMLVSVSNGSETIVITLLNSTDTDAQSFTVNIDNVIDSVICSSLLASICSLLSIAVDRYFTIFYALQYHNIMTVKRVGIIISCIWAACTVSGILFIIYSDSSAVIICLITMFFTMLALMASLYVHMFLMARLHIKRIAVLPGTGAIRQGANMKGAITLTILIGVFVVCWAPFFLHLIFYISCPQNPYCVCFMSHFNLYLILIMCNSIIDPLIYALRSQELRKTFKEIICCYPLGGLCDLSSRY
# GalR3 antag = blocks the human galanin receptor 3 | HEK293 GalR3-CNG cAMP membrane potential fluorescence; galR3 body fused to GalR1 C-terminus | O60755 | inhibition, % at 3 µM | AID 651719 | actives 0.44% (n = 360,000);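 active = inhibition above the screen-wide average plus 3 SD, cut at about 13% in these data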;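 also: forskolin and galanin both at EC90 stimulate the cells; cAMP rise reported by CNG channel membrane potential dye signal; 0% = forskolin plus galanin with DMSO and 100% = forskolin alone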
# Target sequence (O60755 1-299 limits assumed): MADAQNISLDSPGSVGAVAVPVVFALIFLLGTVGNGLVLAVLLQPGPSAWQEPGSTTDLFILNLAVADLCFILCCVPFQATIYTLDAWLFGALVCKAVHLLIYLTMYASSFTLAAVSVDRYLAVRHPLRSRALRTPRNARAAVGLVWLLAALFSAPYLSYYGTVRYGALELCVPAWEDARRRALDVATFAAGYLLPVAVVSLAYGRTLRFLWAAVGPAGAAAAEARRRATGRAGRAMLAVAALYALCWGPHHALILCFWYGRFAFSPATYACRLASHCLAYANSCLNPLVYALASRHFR
# Calb FLC = C. albicans growth modulation with fluconazole; C. albicans CaCi-2 + fluconazole, Alamar Blue growth, 48 h; growth inhibition, % (test concentration not listed); actives 0.57% (n = 300,000); AID 1979;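 active = growth inhibition above about 58% in most replicates, limit read from the data, passing the limit was not always enough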;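 also: all wells also contain fluconazole at 8 µg/ml as a sub-toxic cotreatment; 0% = median of DMSO wells and 100% = median of geldanamycin control wells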
# MC4R antagonist = human MC4R antagonism in cAMP assay. P32245. MC4R-expressing cells, MTII-stimulated cAMP, LANCE TR-FRET. inhibition, % at 6.5 µM. actives 0.48% (n = 360,000). AID 540295;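 active = inhibition above its plate's cutoff, the mean of tested wells on that plate plus 3 SD, cut at about 29% in these data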;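 also: 0% = Melanotan II alone and 100% = Melanotan II plus saturating MCL0020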
#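 material = U2OS cells stably expressing human melanocortin 4 receptor (MC4R) | also added = Melanotan II challenge | dosing = single nominal compound dose of 6.5 µM | detection = TR-FRET with Eu-cAMP and labeled anti-cAMP, 671 nm | replication = singlicate | timing = compound 30 min, challenge 1 h, detection 1 h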
# Starred values were filed as active, the others as inactive; ? = inconclusive; · = no result shown; ! = not active in a repeat.
SMILES,H9c2 TAG inh,Efflux pump inh,MC4R ag barr,GalR3 antag,Calb FLC,MC4R antagonist
O=C(N/N=C/c1sc(N2CCOCC2)nc1-c1ccccc1)c1cccc(S(=O)(=O)N2CCCC2)c1,6.7,0.0,-2.8,-3.7,87.9*,-0.1
COC(=O)[C@H]1C[C@H](OC(=O)Nc2cccs2)[C@@]2(O)CN(S(=O)(=O)c3ccc(C)cc3)CC2[C@H]1C(=O)OC (some centres not stated),8.5,·,0.4,-6.0,·,0.2
COc1ccccc1CNC(=O)CCC1N=C2c3ccccc3N=C(SCC(=O)NCC3CCCO3)N2C1=O (configuration not stated),·,0.1,-2.0,-0.4,0.9,-1.7
CCN(CC)CCNC(=O)c1ccc(NC(=O)/C=C/c2cc(OC)c(OC)c(OC)c2)cc1,·,0.1,-3.6,-3.0,66.1*,-12.6
O=C(c1ccc(O)c(Br)c1)c1cc(Br)ccc1O,12.4,·,-1.2,3.8,·,1.7
O=c1ccc(N=Nc2ccccc2)ccc1O,·,0.0,-3.6,-12.4,101.0*,-0.9
Cc1cccc(OCCNC(=S)NC(=O)c2cncc(Br)c2)c1,20.6,0.0,9.3*,-0.1,-8.0,0.4
O=C(NCc1ccco1)C(c1ccccc1)N(CC1CCCO1)C(=O)Cn1nnc2ccccc21 (configuration not stated),-19.4,0.0,0.1,1.4,30.5,-0.1
C=C(C)c1cccc(C(C)(C)NC(=O)N2CCCC(C(N)=O)C2)c1 (configuration not stated),-3.9,0.1,-0.8,-2.8,14.3,8.9
Cc1cc(=O)oc2cc(NC(=O)C3COc4ccccc4O3)ccc12 (configuration not stated),·,-0.1,10.6*,-7.3,6.8,13.4
COc1ccc(Nc2ncnc3sccc23)cc1OC,·,-0.2,0.6,-7.1,·,5.1
Cn1cccc1-c1cc(C(=O)N2CCc3c([nH]c4ccccc34)C2c2ccccn2)[nH]n1 (configuration not stated),19.2,0.0,-3.3,-10.3,97.7*,4.2
CCC(O)CC(C(=O)NNc1ccccc1)C(=O)NNc1ccccc1 (configuration not stated),·,0.1,-1.6,-4.6,100.4*,8.0
Cc1ccc(NC(=O)c2ncn(CCCN3CCN(c4ncccn4)CC3)n2)cc1C,11.0,·,1.6,-5.1,·,-4.9
O=S(=O)(c1cccs1)N1CN(Cc2ccco2)c2nc3ccccc3nc21,9.9,0.7*,0.2,-5.8,17.6,-2.3
C(=NNc1nnn(Cc2ccccc2)n1)c1ccccc1,12.0,·,4.8,-2.5,·,-10.4
Cc1ccccc1OCc1nnc(SCC(=O)Nc2ccc3c(c2)OCO3)n1C,·,0.0,-2.3,-3.5,-1.7,-3.1
CCC(=O)NC(c1cccs1)c1cc([N+](=O)[O-])c2cccnc2c1O (configuration not stated),·,-0.1,-3.8,-3.4,85.8*,8.5
COc1ccc(O)c(/C=N/NC(=O)c2ccc(OCc3cccc(Br)c3)cc2)c1,3.7,-0.2,0.1,-6.3,62.5*,-4.2
O=C(O)c1cc(-c2ccc(/C=c3\sc4nc5ccc(Br)cc5n4c3=O)o2)ccc1Cl,·,1.6*,·,·,8.0,·
NC(=O)c1c(NC(=O)c2ccccc2C(=O)O)sc2c1CCCC2,-2.0,0.0,0.5,-9.6,-7.0,9.6
O=C(C[C@H]1C[C@H](C(=O)N2CCCCC2)[C@@]2(CCc3ccccc3)c3[nH]c4ccc(Cl)cc4c3CCN2C1=O)NCc1ccco1,34.6,0.1,0.7,-6.5,·,7.5
COc1ccc(/C=C2\SC(=O)N(CC(=O)Nc3ccc(F)cc3)C2=O)cc1O,·,0.1,9.2*,-10.8,-12.1,10.8
Cc1ccc(C)c(N2CCN(S(=O)(=O)c3ccc(-c4ccc(=O)[nH]n4)o3)CC2)c1,·,0.0,11.4*,-3.6,-2.6,0.1
COC(=O)[C@]12CCCCC=C1N(Cc1ccccc1)C(=O)[C@H](CC(=O)NCC13CC4CC(CC(C4)C1)C3)C2,·,·,·,-5.7,·,·
SMILES,H9c2 TAG inh,Efflux pump inh,MC4R ag barr,GalR3 antag,Calb FLC,MC4R antagonist
COc1ccc(Cl)cc1NC(=O)c1cc(-c2ccccc2O)n[nH]1,·,-0.1,0.1,-9.2,6.3,1.8
COc1ccc(-c2nc(C#N)c(N3CCc4ccccc4C3)o2)cc1OC,·,-0.5,11.7*,-3.7,12.8,1.7
CCOC(=O)[C@]12CCCC=C1N(Cc1ccc(Cl)cc1Cl)C(=O)[C@H](CC(=O)NCc1cccs1)C2,·,·,·,-2.7,·,·
O=C(Nc1cccc([N+](=O)[O-])c1)c1cccc(C(=O)Nc2cccc([N+](=O)[O-])c2)c1,·,-0.6,-0.7,-6.0,2.7,8.1
C#CCSc1nc(-c2ccccc2)cc(C(F)(F)F)c1C#N,-13.8,0.1,0.2,-4.5,?,7.3
C=C(C)c1cccc(C(C)(C)NC(=O)Nc2ccc(C(N)=O)cc2)c1,-11.4,-0.1,-2.3,-6.2,83.5*,3.6
Cc1cccnc1NCc1ccc(O)c2ncccc12,25.8,0.1,-2.5,-2.3,-26.8,-2.2
O=C(Nc1ccc2c(c1)OCCO2)c1cc2sccc2n1Cc1ccc(F)cc1,42.9,0.2,1.2,-4.9,0.9,4.4
Oc1c(CN2CCOCC2)cc(COCc2ccccc2)c2cccnc12,·,0.0,-1.1,0.4,82.6*,-3.0
Cc1c(Cc2ccccc2)sc(/N=C/c2c(O)ccc3ccccc23)c1C(N)=O,·,-0.1,10.2*,·,48.0,-1.8
COc1ccc(C2CC(=O)C(c3cccc(C)c3)=CN2Cc2ccccc2)cc1 (configuration not stated),·,·,·,-5.2,·,·
CN1C(=O)C2(NCCc3c2[nH]c2ccccc32)c2ccccc21 (configuration not stated),·,0.1,1.5,-1.1,3.1,7.6
COc1cccc(/C=N\NC(=O)c2ccc(Cn3cc(Br)c([N+](=O)[O-])n3)o2)c1O,33.8,0.1,-2.0,-5.8,102.4*,-8.4
CNC[C@@H](CC1CCCCC1)NC[C@H](CC(C)C)NCCc1cccc(C(F)(F)F)c1,134.4*,·,6.2,-2.8,88.5*,2.8
C/C(=N\Nc1cccc(C(=O)O)c1)c1ccc(Cl)s1,-1.3,0.0,-2.7,-4.9,78.0*,3.6
CCOC(=O)C(C(=O)OCC)C(C(=O)OCC)N1CCOCC1 (configuration not stated),98.6*,0.1,1.5,0.0,-8.0,9.5
CCCCCCCCNc1ncnc2ccccc12,·,0.0,3.7,·,76.4*,2.3
CCOc1ccc(NC(=O)c2cn(-c3ccc(OCC)cc3)c(=O)c3cc(OC)c(OC)cc23)cc1,23.8,0.7,-2.6,-2.1,86.0*,20.1
CC[C@@H](C)[C@H](CNC)NC[C@@H](Cc1cccc2ccccc12)NCCc1cccc(C(F)(F)F)c1,135.0,0.4,6.2,-3.8,111.9*,11.4
CCN(c1ccccc1)S(=O)(=O)c1ccc(Cl)c(NC(=O)CSc2nc(N)cc(=O)[nH]2)c1,9.5,·,-0.3,-8.2,·,8.6
CN(CCOc1ccccc1)C(=O)c1cc(S(=O)(=O)N2CCOCC2)c(Cl)cc1Cl,0.0,·,-0.8,-0.4,·,18.6
O=C(Nc1ccc(Cl)c(Cl)c1)c1ccc2c(c1)OCO2,·,0.0,9.3*,-6.8,-11.7,9.2
Cc1ccc(S(=O)(=O)N(C)[C@H]2C[C@H]3c4cc(-c5ccc6c(c5)OCO6)ccc4CCN3C[C@H]2[C@H](C)O)cc1,·,·,·,-6.0,·,·
Cc1cccc(C)c1NC(=O)C1(C)CSCC(=O)N1CCc1ccccc1 (configuration not stated),·,·,·,-4.3,·,·

# Assay outcomes deposited in PubChem BioAssay by several laboratories.
